High-throughput results from PubChem BioAssay.
PfGluPho inh: PfG6PD enzyme inhibitors, primary screen, biochemical, fluorescence intensity, uHTS | PfGluPho enzyme, NADPH resazurin-diaphorase fluorescence | inhibition, % at 20 µM | hit rate 0.78% among 350,000;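 active = inhibition reaching at least a set limit at 20 µM in the primary screen, cut at about 59% in these data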
APJ ag: agonists of human apelin receptor APJ, primary screen, CHO-K1 cells, PathHunter beta-arrestin, luminescence; P35414; 0% DMSO wells, 100% apelin; activation, % at 20 µM; hit rate 0.11% among 330,000;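 active = activation more than six SD over the plate average, tested at 20 µM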
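system = engineered CHO-K1 APJ arrestin reporter cells | input = 1000 cells per well | timing = overnight seeding, 90 min compound at 25 °C, 1 h detection | measured by = enzyme-fragment complementation luminescence | read-out = beta-arrestin recruitment to APJ as agonist activity, luminescent signal | control set = negative DMSO alone, positive Apelin-13 at 10 nM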
CCR6 antag: CCR6 receptor antagonists, primary screen, cell-based, CHO-K1, luminescence, beta-arrestin, uHTS. CHO-K1 CCR6 PathHunter beta-arrestin, CCL20-stimulated. inhibition, % at 20 µM. C-C chemokine receptor type 6 (Homo sapiens), P51684. hit rate 0.49% among 340,000;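 active = compounds whose inhibition of the agonist-driven luminescence signal at 20 µM reaches about 50%, limit read from the data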;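 also: cells stimulated with CCL20 at 14 nM final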
Target sequence (P51684 whole entry, looked up): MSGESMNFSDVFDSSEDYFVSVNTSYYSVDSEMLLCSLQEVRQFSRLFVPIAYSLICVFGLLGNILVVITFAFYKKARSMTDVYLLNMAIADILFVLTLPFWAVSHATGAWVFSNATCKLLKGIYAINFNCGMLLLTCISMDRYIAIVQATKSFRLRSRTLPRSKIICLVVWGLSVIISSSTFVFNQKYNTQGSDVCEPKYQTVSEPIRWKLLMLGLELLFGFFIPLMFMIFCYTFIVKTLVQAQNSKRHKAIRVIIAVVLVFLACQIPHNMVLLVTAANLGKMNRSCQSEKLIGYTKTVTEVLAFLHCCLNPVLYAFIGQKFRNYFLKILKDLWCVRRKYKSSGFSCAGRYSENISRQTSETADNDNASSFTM
APJ antag: antagonists of human apelin receptor APJ, primary screen, CHO-K1 cells, beta-arrestin complementation, luminescence. inhibition, % at 20 µM. hit rate 0.32% among 330,000;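 active = inhibition above about 40% at 20 µM, limit read from the data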;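 also: cells challenged with 10 nM apelin-13 agonist together with compound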
CXCR6 inh: CXCR6 receptor inhibitors, primary screen, cell-based, beta-arrestin, luminescence, CHO-K1 PathHunter, 1536-well; C-X-C chemokine receptor type 6 (Homo sapiens), O00574; inhibition, % at 20 µM; hit rate 0.36% among 360,000; AID 602244, 2012; in the data active = inhibition above about 34%, passing the limit was not always enough;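 also: antagonist mode with CXCL16 agonist at 10 nM final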
Beta2AR agonist: beta2AR agonists driving receptor internalization, primary screen, cell-based, FAP fluorogen, flow cytometry; AID 504454, 2011; Am2.2-beta2AR cells; hit rate 0.43% among 340,000; Beta-2 adrenergic receptor (Homo sapiens), P07550; response, % (concentration not given with the values);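 active = response above a set limit, near 3 SD of response in nonfluorescent compounds, cut at about 42% in these data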
Hits are given with their value; n = inactive; x = not tested or not shown; ! = not confirmed by another sample. An excerpt weighted towards active compounds, which were near 1.7% of everything screened.

SMILES | PfGluPho inh | APJ ag | CCR6 antag | APJ antag | CXCR6 inh | Beta2AR agonist
Cc1[nH]c2ccccc2c1CC#N | n | n | n | n | n | n
O=C1c2ccccc2-c2onc3ccc(Oc4ccccc4)c1c23 | n | n | n | n | 41 | n
O=C(Nc1c(-c2ccccc2)[nH][nH]c1=O)c1ccc(Br)cc1 | x | x | x | x | n | x
O=C(NC(=S)NCc1ccccc1)c1ccccc1F | n | n | n | n | n | n
CN(C)CC(O)c1ccc(C=Cc2ccc(Cl)cc2)cc1 (stereo unspecified) | n | x | 88 | x | n | n
CC(=O)N1/C(=C/c2ccc(N(C)C)cc2)C(=O)c2ccccc21 | n | x | n | x | n | 45.3
C/C(=N\Nc1ncc(Cl)cc1Cl)c1ccccn1 | n | x | n | x | 50 | n
COCc1cc(C)c(C#N)c(=S)[nH]1 | 70 | n | n | n | n | n
CCN1CCN(c2nc(N)c([N+](=O)[O-])c(Nc3ccc(C)c(C)c3)n2)CC1 | n | n | n | n | n | 63
O=C(CN(Cc1ccc(F)cc1)C(=O)c1csnn1)NC1CCCC1 | n | n | n | n | n | n
CN(CCOc1ccc(-c2ccn(S(=O)(=O)c3c(Cl)cccc3Cl)n2)cc1)c1ccccn1 | n | n | n | n | n | n
C=CC(=O)N1C/C(=C/c2ccccc2)C(=O)/C(=C\c2ccccc2)C1 | n | x | 64 | x | 38 | n
O=c1ccc(N=Nc2ccccc2)ccc1O | n | x | 66 | x | n | n
C=CCN1C=C/C(=C\C=C(C#N)C#N)c2ccccc21 | n | n | 74 | 70 | 46 | n
Cc1cccc(S(=O)(=O)NC(=O)C2(C)CCN2C(=O)Cc2cc(F)ccc2F)c1 (stereo unspecified) | x | x | x | x | n | x
CS(=O)(=O)c1sc2nc(-c3cccs3)cc(-c3ccccc3)c2c1N | n | n | n | n | n | 43
CCC(C(=O)NC1CCCCC1)N(Cc1cccs1)C(=O)CCC(=O)Nc1cc(C)on1 (stereo unspecified) | n | n | n | n | n | n
Cc1ccc(S(=O)(=O)CCC(=O)OC(C)C(=O)NC2CCCCC2C)cc1 (stereo unspecified) | n | n | n | n | n | n
Cc1ccccc1NC(=O)C(=Cc1ccc(C(=O)O)cc1)C(=O)Nc1ccccc1C | n | x | n | x | n | n
CSCCC(NC(=O)c1ccccc1Cl)C(=O)Nc1ccncc1 (stereo unspecified) | n | n | n | n | n | n
COc1ccc2cc(C)c3nnc(SCC(=O)Nc4cc(OC)c(OC)cc4C(=O)O)n3c2c1 | n | n | n | n | n | n
COc1ccccc1N(C(=O)c1ccco1)C(C(=O)NC1CCCCC1)c1cc(OC)c(OC)c(OC)c1 (stereo unspecified) | n | n | n | n | n | n
COc1ccccc1N1C(=O)CC(Sc2n[nH]c(-c3cccc(C)c3)n2)C1=O (stereo unspecified) | n | n | 75 | n | n | n
Cc1cc2c([nH]c3ccccc32)c(C)n1 | n | n | n | n | n | n
Cc1ccc(CN2C(=O)C(Cc3ccccc3)Nc3ncnc(N4CCCCC4)c32)cc1 (stereo unspecified) | n | n | 51 | n | 41! | n
SMILES | PfGluPho inh | APJ ag | CCR6 antag | APJ antag | CXCR6 inh | Beta2AR agonist
Nc1c(N2CCOCC2)cc(Cl)c2nonc12 | n | n | n | n | n | 46
Cn1cc(CN2CCc3sccc3C2)c(-c2ccccc2F)n1 | n | n | n | n | n | n
CCOC(=O)c1c(NC(=O)C(NCCN(C)C)c2ccccc2)sc2c1CCCC2 (stereo unspecified) | n | n | 54 | n | n | n
CCc1cc2cc(C(=O)Nc3ccc(F)cc3)sc2s1 | n | n | n | n | n | n
CCC(C)(C)c1nnc(NC(=O)CCC2CCCCC2)s1 | n | n | n | n | n | n
CC(C)SC1=NC(C)(C)C=C(/C=C/c2c(Cl)cccc2Cl)N1 | n | n | 52 | n | n | n
